Active and inactive are the calls of the source. The calls are words filed in the database; no cut-off is given here.
Key:
[1] = Antiproliferative activity against human WI-26 AV4 cells assessed as reduction in cell viability measured after 72 hrs by MTT assay; conditions: WI26VA4, 72 h
[2] = tested on: hTERT-BJ; experiment: Cytotoxicity against human TERT-Bj-5ta cells assessed as reduction in cell viability at measured after 24 hrs under CoCl2- induced hypoxic condition by MTT assay; format: cell-based
[3] = Antiproliferative activity against human WI-26 AV4 cells assessed as reduction in cell viability measured after 24 hrs by MTT assay; conditions: WI-26 AV4, 24 h
[4] = tested on: A-431; experiment: Antiproliferative activity against human A-431 cells assessed as reduction in cell viability measured after 48 hrs by MTT assay; conditions: A-431, 48 h
[5] = tested on: A-431; experiment: Antiproliferative activity against human A-431 cells assessed as reduction in cell viability measured after 24 hrs by MTT assay; conditions: A-431, 24 h
[6] = target: Carbonic anhydrase 9 (Homo sapiens, UniProt Q16790); experiment: Inhibition of human carbonic anhydrase 9 assessed as inhibition constant incubated for 15 mins prior to testing by phenol red based stopped-flow CO2 hydration assay
[7] = Antiproliferative activity against human WI-26 AV4 cells assessed as reduction in cell viability measured after 48 hrs by MTT assay; conditions: WI-26 AV4, 48 h
[8] = tested on: A-431; experiment: Antiproliferative activity against human A-431 cells assessed as reduction in cell viability measured after 72 hrs by MTT assay; conditions: A-431, 72 h
[9] = tested on: A-431; experiment: Antiproliferative activity against human A-431 cells assessed as cell survival rate at 300 uM measured after 24 hrs under CoCl2-induced hypoxic condition by MTT assay relative to control; format: functional; conditions: read-out: Survival
Summary of the method: (§1)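 MTT end-point assay. MTT (5 mg/mL in PBS) added for 4 h, formazan dissolved in DMSO, absorbance read at 560 nm. Viability given as % of untreated control (100%); mean ± SEM of three experiments.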

[10] = tested on: RT-4; experiment: Antiproliferative activity against human RT-4 cells assessed as cell survival rate at 300 uM measured after 24 hrs under CoCl2-induced hypoxic condition by MTT assay relative to control; format: functional; conditions: read-out: Survival; summary of the method: as §1
[11] = tested on: U-87 MG; experiment: Antiproliferative activity against human U-87 MG cells assessed as cell growth inhibition at 30 to 100 uM measured after 24 hrs under CoCl2-induced hypoxic condition by MTT assay; format: functional, cell-based; conditions: U-87MG ATCC, dose 30-100 µM
[12] = tested on: hTERT-BJ; experiment: Cytotoxicity against human TERT-Bj-5ta cells assessed as reduction in cell viability at 300 uM measured after 24 hrs under CoCl2- induced hypoxic condition by MTT assay relative to control; format: cell-based
[13] = tested on: U-87 MG; experiment: Antiproliferative activity against human U-87 MG cells assessed as cell survival rate at 300 uM measured after 24 hrs under CoCl2-induced hypoxic condition by MTT assay relative to control; format: functional, U-87MG ATCC; conditions: read-out: Survival; summary of the method: as §1
[14] = tested on: A-431; experiment: Antiproliferative activity against human A-431 cells assessed as cell survival rate at 100 uM measured after 24 hrs under CoCl2-induced hypoxic condition by MTT assay relative to control; format: functional; conditions: read-out: Survival; summary of the method: as §1
[15] = tested on: RT-4; experiment: Antiproliferative activity against human RT-4 cells assessed as cell survival rate at 100 uM measured after 24 hrs under CoCl2-induced hypoxic condition by MTT assay relative to control; format: functional; conditions: read-out: Survival; summary of the method: as §1
[16] = tested on: A-431; experiment: Induction of apoptosis in human A-431 cells assessed as early apoptotic cells at 10 uM incubated for 24 hrs by annexin-V/FITC and propidium iodide based staining based flow cytometry (Rvb= 6.10 %); format: functional
[17] = tested on: A-431; experiment: Induction of apoptosis in human A-431 cells assessed as late apoptotic cells at 10 uM incubated for 24 hrs by annexin-V/FITC and propidium iodide based staining based flow cytometry (Rvb= 3.06 %); format: functional
[18] = tested on: A-431; experiment: Induction of apoptosis in human A-431 cells assessed as late apoptotic cells at 5 uM incubated for 24 hrs by annexin-V/FITC and propidium iodide based staining based flow cytometry (Rvb= 3.06 %); format: functional
[19] = tested on: A-431; experiment: Induction of apoptosis in human A-431 cells assessed as early apoptotic cells at 5 uM incubated for 24 hrs by annexin-V/FITC and propidium iodide based staining based flow cytometry (Rvb= 6.10 %); format: functional
[20] = tested on: A-431; experiment: Induction of apoptosis in human A-431 cells assessed as early apoptotic cells at 20 uM incubated for 24 hrs by annexin-V/FITC and propidium iodide based staining based flow cytometry (Rvb= 6.10 %); format: functional
[21] = tested on: A-431; experiment: Induction of apoptosis in human A-431 cells assessed as dead cells at 15 uM incubated for 24 hrs by annexin-V/FITC and propidium iodide based staining based flow cytometry (Rvb= 0.14 %); format: functional
[22] = tested on: A-431; experiment: Induction of apoptosis in human A-431 cells assessed as dead cells at 20 uM incubated for 24 hrs by annexin-V/FITC and propidium iodide based staining based flow cytometry (Rvb= 0.14 %); format: functional
[23] = tested on: A-431; experiment: Induction of apoptosis in human A-431 cells assessed as dead cells at 5 uM incubated for 24 hrs by annexin-V/FITC and propidium iodide based staining based flow cytometry (Rvb= 0.14 %); format: functional
[24] = tested on: A-431; experiment: Induction of apoptosis in human A-431 cells assessed as early apoptotic cells at 25 uM incubated for 24 hrs by annexin-V/FITC and propidium iodide based staining based flow cytometry (Rvb= 6.10 %); format: functional
[25] = tested on: A-431; experiment: Induction of apoptosis in human A-431 cells assessed as viable cells at 25 uM incubated for 24 hrs by annexin-V/FITC and propidium iodide based staining based flow cytometry (Rvb= 90.70 %); format: functional; conditions: read-out: Activity
[26] = tested on: A-431; experiment: Induction of apoptosis in human A-431 cells assessed as late apoptotic cells at 20 uM incubated for 24 hrs by annexin-V/FITC and propidium iodide based staining based flow cytometry (Rvb= 3.06 %); format: functional
[27] = tested on: A-431; experiment: Induction of apoptosis in human A-431 cells assessed as viable cells at 10 uM incubated for 24 hrs by annexin-V/FITC and propidium iodide based staining based flow cytometry (Rvb= 90.70 %); format: functional; conditions: read-out: Activity
[28] = tested on: A-431; experiment: Induction of apoptosis in human A-431 cells assessed as viable cells at 5 uM incubated for 24 hrs by annexin-V/FITC and propidium iodide based staining based flow cytometry (Rvb= 90.70 %); format: functional; conditions: read-out: Activity
[29] = tested on: A-431; experiment: Induction of apoptosis in human A-431 cells assessed as late apoptotic cells at 25 uM incubated for 24 hrs by annexin-V/FITC and propidium iodide based staining based flow cytometry (Rvb= 3.06 %); format: functional
[30] = tested on: A-431; experiment: Induction of apoptosis in human A-431 cells assessed as activation of caspase 3/7 measured after 24 hrs by CellEvent caspase 3/7 green detection reagent based assay; format: functional, cell-based
Summary of the method: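 Subconfluent cells in 6-well plates exposed to compound (5–25) for 24 h at 37 °C, 5% CO₂. Cells washed in PBS and resuspended at 1 × 10^6/mL. CellEvent caspase-3/7 green reagent added at 4 final, incubated 30 min at 37 °C, then analysed by flow cytometry within 20 min.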

[31] = tested on: A-431; experiment: Induction of apoptosis in human A-431 cells assessed as late apoptotic cells at 15 uM incubated for 24 hrs by annexin-V/FITC and propidium iodide based staining based flow cytometry (Rvb= 3.06 %); format: functional
[32] = tested on: A-431; experiment: Induction of apoptosis in human A-431 cells assessed as viable cells at 15 uM incubated for 24 hrs by annexin-V/FITC and propidium iodide based staining based flow cytometry (Rvb= 90.70 %); format: functional; conditions: read-out: Activity
[33] = tested on: A-431; experiment: Induction of apoptosis in human A-431 cells assessed as viable cells at 20 uM incubated for 24 hrs by annexin-V/FITC and propidium iodide based staining based flow cytometry (Rvb= 90.70 %); format: functional; conditions: read-out: Activity
[34] = tested on: A-431; experiment: Induction of apoptosis in human A-431 cells assessed as early apoptotic cells at 15 uM incubated for 24 hrs by annexin-V/FITC and propidium iodide based staining based flow cytometry (Rvb= 6.10 %); format: functional
[35] = tested on: A-431; experiment: Induction of apoptosis in human A-431 cells assessed as dead cells at 25 uM incubated for 24 hrs by annexin-V/FITC and propidium iodide based staining based flow cytometry (Rvb= 0.14 %); format: functional
[36] = tested on: A-431; experiment: Induction of apoptosis in human A-431 cells assessed as dead cells at 10 uM incubated for 24 hrs by annexin-V/FITC and propidium iodide based staining based flow cytometry (Rvb= 0.14 %); format: functional
[37] = target: Carbonic anhydrase 2 (Homo sapiens, UniProt P00918); experiment: Inhibition of human carbonic anhydrase 2 assessed as inhibition constant incubated for 15 mins prior to testing by phenol red based stopped-flow CO2 hydration assay

With `NS(=O)(=O)c1cc2cc(Cl)ccc2oc1=O` the IC50 [1] was 5.87 µM, the Activity [2] was “Non-Toxic” and the IC50 [3] was 89.2 µM. The IC50 [4] was 29.1 µM, the IC50 [5] was 51.9 µM and the Ki [6] was 0.177 µM. It also gave an IC50 [7] of 45.1 µM, an IC50 [8] of 57.8 µM and a viability at 300 µM [9] of 36.5%. For the same molecule, the viability at 300 µM [10] was 19.7% and the “growth inhibition (GI)” value [11] was “inactive”.

In the case of `CCOc1cccc2cc(S(N)(=O)=O)c(=O)oc12`, the Ki [6] is reported as 0.0515 µM, the Activity [12] is reported as 55.97% and the “growth inhibition (GI)” value [11] is reported as “inactive”.

In the case of `Cc1ccc2oc(=O)c(S(N)(=O)=O)cc2c1`, the Ki [6] is reported as 0.0474 µM and the “growth inhibition (GI)” value [11] is reported as “inactive”.

With `Cc1cc(C)c2cc(S(N)(=O)=O)c(=O)oc2c1` the Ki [6] was 0.825 µM and the “growth inhibition (GI)” value [11] was “inactive”.

In the case of `NS(=O)(=O)c1cc2cc(Cl)cc(Cl)c2oc1=O`, the IC50 [1] is reported as 14.3 µM, the Activity [2] is reported as “Non-Toxic” and the IC50 [3] is reported as 74 µM. It also gave an IC50 [4] of 20.3 µM, an IC50 [5] of 26.9 µM and a Ki [6] of 0.518 µM. For the same molecule, the viability at 300 µM [13] was 54.1%, the viability at 100 µM [14] was 38.8% and the IC50 [7] was 9.54 µM. For the same molecule, the IC50 [8] was 35.2 µM, the viability at 300 µM [9] was 2.84% and the viability at 100 µM [15] was 43.5%. The viability at 300 µM [10] was 15.1% and the “growth inhibition (GI)” value [11] was “inactive”.

`NS(=O)(=O)c1cc2c(ccc3ccccc32)oc1=O` showed an Activity [16] of 9.25%, an IC50 [1] greater than 350 µM and an Activity [17] of 1.99%. The Activity [18] was 2.79%, the Activity [19] was 3.89% and the Activity [20] was 15.93%. For the same molecule, the Activity [2] was “Non-Toxic”, the IC50 [3] was 41.7 µM and the IC50 [4] was 25.9 µM. For the same molecule, the IC50 [5] was 9.73 µM, the Activity [21] was 0.24% and the Activity [22] was 0.25%. For the same molecule, the Ki [6] was 6.37 µM, the Activity [23] was 0.48% and the Activity [24] was 18.56%. For the same molecule, the viability at 300 µM [13] was 67.9%, the viability at 25 µM [25] was 78.7% and the viability at 100 µM [14] was 73%. The Activity [26] was 2.65%, the viability at 10 µM [27] was 88.4% and the IC50 [7] was 84.5 µM. It also gave a viability at 5 µM [28] of 92.8%, an IC50 [8] of 70.1 µM and an Activity [29] of 2.31%. For the same molecule, the Activity [30] was “Dose-Dependent Effect”, the viability at 300 µM [9] was 23.4% and the Activity [31] was 1.7%. It also gave a viability at 15 µM [32] of 85.5%, a viability at 20 µM [33] of 81.2% and an Activity [34] of 12.52%. For the same molecule, the Activity [35] was 0.41%, the Activity [36] was 0.34% and the Ki [37] was greater than 100 µM. The “growth inhibition (GI)” value [11] was “inactive”.

For `COc1ccc2cc(S(N)(=O)=O)c(=O)oc2c1`, the Ki [6] was 0.0405 µM and the “growth inhibition (GI)” value [11] was “inactive”.

For `NS(=O)(=O)c1cc2cc([N+](=O)[O-])ccc2oc1=O`, the Ki [6] was 0.148 µM and the “growth inhibition (GI)” value [11] was “inactive”.

Reference: ChEMBL document CHEMBL4825703, “Investigation of 3-sulfamoyl coumarins against cancer-related IX and XII isoforms of human carbonic anhydrase as well as cancer cells leads to the discovery of 2-oxo-2H-benzo[h]chromene-3-sulfonamide - A new caspase-activating proapoptotic agent” (Eur J Med Chem, 2021)
